Laboratory results as given in ChEMBL document CHEMBL1133735, “Synthesis, in vitro anti-breast cancer activity, and intracellular decomposition of amino acid methyl ester and alkyl amide phosphoramidate monoesters of 3'-azido-3'-deoxythymidine (AZT)” (J Med Chem, 2000).

Experiments:
[1] = Partition coefficient (logP); type: physicochemical; details: octanol/water
Summary of the method: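 Octanol and water pre-equilibrated (shaken 6 h, stood overnight); ~0.5 mg compound added, shaken 1 h at room temperature, centrifuged 1 h at 1000 rpm, left 30 h to equilibrate. Each phase read by UV absorbance, concentration from extinction coefficients via Beer-Lambert using standard curves over 2-300 µM. Duplicate or triplicate; mean of two values within 15%.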

MCF7 [2] = experiment: In vitro cytotoxic concentration required to reduce MCF-7 cell growth by 50%; type: functional; details: Homo sapiens
Summary of the method: (§1)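 MCF-7 cells kept in RPMI 1640 with 10% heat-inactivated FBS, penicillin and streptomycin; 5×10^4 to 6×10^4 cells per well dosed with compound in PBS at final 0.001, 0.01, 0.1, 1, 10 and 100 µM; 48 h at 37 °C, 10% CO2. Brief trypsin release, viable cells counted by trypan blue exclusion; triplicate, untreated wells as control. CC50 = concentration giving 50% growth reduction versus control.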

CCRF-CEM [3] = experiment: Tested for intracellular levels of AZT phosphate against CEM cell lines.; type: functional, Homo sapiens
Summary of the method: (§2)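 About 1.5×10^6 MCF-7 or 3×10^6 CEM cells exposed to 100 µM compound for 17 h, then medium removed. Phosphorylated fractions (phosphates plus phosphoramidate) dephosphorylated with potato acid phosphatase in potassium hydrogen phthalate buffer, 4 h at 37 °C, dried, reconstituted in FPIA buffer; AZT quantified by RIA and phosphorylated amounts extrapolated. Reported as pmol per million cells.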

MCF7 [4] = experiment: Tested for intracellular levels of AZT phosphate against MCF-7 cell lines.; type: functional, Homo sapiens; summary of the method: as §2
MCF7 [5] = experiment: Tested for intracellular levels of phosphoramidate against MCF-7 cell lines.; type: functional, Homo sapiens; summary of the method: as §2
CCRF-CEM [6] = experiment: Cytotoxic activity against CEM cell lines.; type: functional, Homo sapiens
MCF7 [7] = experiment: Cytotoxic activity against MCF-7 cell lines.; type: functional, Homo sapiens; summary of the method: as §1
CCRF-CEM [8] = experiment: Tested for intracellular levels of phosphoramidate against CEM cell lines.; type: functional, Homo sapiens; summary of the method: as §2

Row | SMILES | logP [1] | CC50 (MCF7 [2]) [µM] | also measured
1 | COC(=O)[C@H](CC(C)C)NP(=O)(O)OC[C@H]1OC(n2cc(C)c(=O)[nH]c2=O)C[C@H]1N=[N+]=[N-] (stereo not given in full) | -1.5 | > 100 | –
2 | COC(=O)[C@H](Cc1ccc(O)cc1)NP(=O)(O)OC[C@H]1OC(n2cc(C)c(=O)[nH]c2=O)C[C@H]1N=[N+]=[N-] (stereo not given in full) | -1.59 | 10 | –
3 | COC(=O)[C@@H](NP(=O)(O)OC[C@H]1OC(n2cc(C)c(=O)[nH]c2=O)C[C@H]1N=[N+]=[N-])C(C)C (stereo not given in full) | -1.56 | 6 | –
4 | CNC(=O)[C@H](C)NP(=O)(O)OC[C@H]1OC(n2cc(C)c(=O)[nH]c2=O)C[C@H]1N=[N+]=[N-] (stereo not given in full) | -1.21 | > 100 | –
5 | CNC(=O)[C@@H](NP(=O)(O)OC[C@H]1OC(n2cc(C)c(=O)[nH]c2=O)C[C@H]1N=[N+]=[N-])C(C)C (stereo not given in full) | -1.64 | 2.2 | –
6 | COC(=O)[C@H](C)NP(=O)(O)OC[C@H]1OC(n2cc(C)c(=O)[nH]c2=O)C[C@H]1N=[N+]=[N-] (stereo not given in full) | -1.25 | 5.8 | –
7 | COC(=O)CNP(=O)(O)OC[C@H]1OC(n2cc(C)c(=O)[nH]c2=O)C[C@H]1N=[N+]=[N-] (stereo not given in full) | -1.24 | > 100 | –
8 | CNC(=O)CNP(=O)(O)OC[C@H]1O[C@@H](n2cc(C)c(=O)[nH]c2=O)C[C@@H]1N=[N+]=[N-] | -1.15 | 5 | –
9 | Cc1cn([C@H]2C[C@H](N=[N+]=[N-])[C@@H](CO)O2)c(=O)[nH]c1=O [ZIDOVUDINE] | – | – | Amount (CCRF-CEM [3]): 810.9 pM (10e6*cells)-1; Amount (MCF7 [4]): 2658.4 pM (10e6*cells)-1; Cytotoxicity (CCRF-CEM [6]): 14.3 µM; Cytotoxicity (MCF7 [7]): 0.008 µM

Now from value to compound, other results behind:

Row | logP [1] | SMILES | CC50 (MCF7 [2]) [µM] | also measured
10 | -1.38 | CNC(=O)[C@H](Cc1ccc(O)cc1)NP(=O)(O)OC[C@H]1OC(n2cc(C)c(=O)[nH]c2=O)C[C@H]1N=[N+]=[N-] (stereo not given in full) | > 100 | –
11 | -1.39 | Cc1cn(C2C[C@@H](N=[N+]=[N-])[C@@H](COP(=O)(O)N[C@@H](Cc3c[nH]c4ccccc34)C(=O)NC3CC3)O2)c(=O)[nH]c1=O (stereo not given in full) | 90 | –
12 | -1.3 | Cc1cn(C2C[C@@H](N=[N+]=[N-])[C@@H](COP(=O)(O)N[C@@H](Cc3c[nH]c4ccccc34)C(=O)NC(C)C)O2)c(=O)[nH]c1=O (stereo not given in full) | > 100 | –
13 | -1.53 | CCNC(=O)[C@H](Cc1c[nH]c2ccccc12)NP(=O)(O)OC[C@H]1OC(n2cc(C)c(=O)[nH]c2=O)C[C@H]1N=[N+]=[N-] (stereo not given in full) | > 100 | –
14 | -1.89 | CNC(=O)[C@@H](Cc1c[nH]c2ccccc12)NP(=O)(O)OC[C@H]1OC(n2cc(C)c(=O)[nH]c2=O)C[C@H]1N=[N+]=[N-] (stereo not given in full) | > 100 | –
15 | -1.7 | CNC(=O)[C@@H](Cc1ccccc1)NP(=O)(O)OC[C@H]1OC(n2cc(C)c(=O)[nH]c2=O)C[C@H]1N=[N+]=[N-] (stereo not given in full) | > 100 | –
16 | -0.914 | Cc1cn(C2C[C@@H](N=[N+]=[N-])[C@@H](COP(=O)(O)N[C@@H](Cc3c[nH]c4ccccc34)C(=O)NC3CCCCC3)O2)c(=O)[nH]c1=O (stereo not given in full) | 16 | –
17 | -1.52 | CNC(=O)[C@H](CC(C)C)NP(=O)(O)OC[C@H]1OC(n2cc(C)c(=O)[nH]c2=O)C[C@H]1N=[N+]=[N-] (stereo not given in full) | > 100 | –
18 | -1.38 | CNC(=O)[C@H](Cc1c[nH]c2ccccc12)NP(=O)(O)OC[C@H]1OC(n2cc(C)c(=O)[nH]c2=O)C[C@H]1N=[N+]=[N-] (stereo not given in full) | 0.016 | –
19 | -1.49 | CNC(=O)[C@H](Cc1ccccc1)NP(=O)(O)OC[C@H]1OC(n2cc(C)c(=O)[nH]c2=O)C[C@H]1N=[N+]=[N-] (stereo not given in full) | 1.4 | –
20 | -1.33 | COC(=O)[C@@H](Cc1ccccc1)NP(=O)(O)OC[C@H]1O[C@@H](n2cc(C)c(=O)[nH]c2=O)C[C@@H]1N=[N+]=[N-] | > 100 | –
21 | -1.84 | COC(=O)[C@H](Cc1ccccc1)NP(=O)(O)OC[C@H]1O[C@@H](n2cc(C)c(=O)[nH]c2=O)C[C@@H]1N=[N+]=[N-] | 0.4 | Amount (CCRF-CEM [3]): 120.7 pM (10e6*cells)-1; Amount (MCF7 [4]): 221 pM (10e6*cells)-1; Amount (MCF7 [5]): 295 pM (10e6*cells)-1; Cytotoxicity (CCRF-CEM [6]): >100 µM; Cytotoxicity (MCF7 [7]): 0.4 µM; Amount (CCRF-CEM [8]): 7.8 pM (10e6*cells)-1
22 | -1.36 | COC(=O)[C@@H](Cc1c[nH]c2ccccc12)NP(=O)(O)OC[C@H]1O[C@@H](n2cc(C)c(=O)[nH]c2=O)C[C@@H]1N=[N+]=[N-] | > 100 | –
23 | -0.686 | COC(=O)[C@H](Cc1c[nH]c2ccccc12)NP(=O)(O)OC[C@H]1O[C@@H](n2cc(C)c(=O)[nH]c2=O)C[C@@H]1N=[N+]=[N-] | 0.059 | Amount (CCRF-CEM [3]): 115.8 pM (10e6*cells)-1; Amount (MCF7 [4]): 196.5 pM (10e6*cells)-1; Amount (MCF7 [5]): 213.6 pM (10e6*cells)-1; Cytotoxicity (CCRF-CEM [6]): >100 µM; Cytotoxicity (MCF7 [7]): 0.059 µM; Amount (CCRF-CEM [8]): 14.6 pM (10e6*cells)-1
